Source: PubChem
PPC-1+TRAIL kill – compounds killing PPC-1 cancer cells with TRAIL present (potentiator screen, no TRAIL-free arm). cell killing (% activity), % at 4 µM or 5 µM. 220,000 compounds, 0.41% hits. PPC-1 cells + TRAIL, ATPLite viability luminescence;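 active means cell killing above 50% in the first pass at 4 µM, then a duplicate retest at 5 µM averaging 50% or more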;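 further: plate controls were cells with TRAIL plus DMSO for no effect and medium-only wells lacking cells for full effect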
HSP90 inh – inhibitors of HSP90 luciferase refolding in rabbit reticulocyte lysate; luciferase refolding luminescence, 3 h; inhibition, % at 5.6 µM; 290,000 compounds, 0.91% hits;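 active means inhibition above the screen-wide mean plus 3 SD, computed separately per campaign, cut at about 16% in these data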;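 further: 0% = DMSO wells and 100% = 60 µM geldanamycin wells; inhibitors lower the luminescence because luciferase stays unfolded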
FLuc stim CS – affects firefly luciferase, flagging false hits in luciferase stimulation screens; ATPlite luciferase biochemical, luminescence, 10 min; 0 = ATP-free wells, 1 = DMSO control; P08659; 200,000 tested, under 10 active; activation factor at 10 µM; AID 1027;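 active means luciferase activation factor, scaled between plate controls, of at least 2 with compound at 10 µM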
Target sequence (P08659 whole entry, looked up): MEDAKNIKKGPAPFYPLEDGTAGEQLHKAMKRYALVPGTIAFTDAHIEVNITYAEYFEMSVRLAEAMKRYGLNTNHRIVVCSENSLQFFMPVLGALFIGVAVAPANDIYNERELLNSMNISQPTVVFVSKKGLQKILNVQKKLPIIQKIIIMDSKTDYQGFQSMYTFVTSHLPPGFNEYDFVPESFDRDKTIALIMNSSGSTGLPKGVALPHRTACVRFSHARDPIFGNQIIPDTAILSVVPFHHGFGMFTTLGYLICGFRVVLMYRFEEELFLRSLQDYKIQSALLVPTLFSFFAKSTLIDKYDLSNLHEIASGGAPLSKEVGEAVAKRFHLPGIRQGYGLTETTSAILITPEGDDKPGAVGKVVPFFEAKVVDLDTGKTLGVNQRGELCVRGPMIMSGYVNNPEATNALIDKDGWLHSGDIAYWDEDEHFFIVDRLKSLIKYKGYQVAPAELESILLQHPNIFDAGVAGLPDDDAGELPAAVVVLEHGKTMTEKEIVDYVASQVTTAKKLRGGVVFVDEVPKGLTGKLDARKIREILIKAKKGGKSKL
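Material: Luciferase/luciferin reagent mix | Doses: Test compounds dosed from 2 mM stocks in 100% DMSO | Timing: 10 min incubation after luciferase reagent addition, room temperature | Measured by: Luminescence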
C8 TRAIL sens – sensitizes caspase-8 expressing cells to TRAIL | 360,000 compounds, 1% hits | NB7+C8 cells + TRAIL, ATPlite viability luminescence | inhibition (viability loss, TRAIL sensitization), % at 10 µM;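 active means compounds causing at least 50% loss of cell viability in the single-dose screen, relative to plate controls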
FLuc inhib CS – Photinus pyralis luciferase inhibition counter-screen; P08659; ATPLite firefly luciferase biochemical luminescence, 10 min; inhibition, % at 10 µM; 200,000 compounds, 1.5% hits; AID 1006;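 active means inhibition above about 50% when tested at 10 µM, limit read from the data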
* hit, by the source's call; / = no result given. The list is not random: actives were taken first. Their share in the collection is about 2%.

SMILES	PPC-1+TRAIL kill	HSP90 inh	FLuc stim CS	C8 TRAIL sens	FLuc inhib CS
CCc1ccc2nc3n[nH]c(N)c3cc2c1	33	0	0.3	42	70*
O=C1/C(=C/N(C(=O)c2ccco2)c2ccc(Cl)cc2)Sc2ccccc21	31	16*	0.1	55*	86*
CCOc1ccc(-c2c(C#N)c(N)nc3c2c(=O)n(C)c(=O)n3C)cc1OC	28	1	1.2	86*	-18
O=C(Nc1ccc(-c2nc3ccccc3[nH]2)cc1)c1ccco1	33	0	0.4	40	58*
COc1ccc2[nH]c3c(NCCC4=CCCCC4)ncnc3c2c1	/	-1	1	54*	0
Cc1ccc(S(=O)(=O)NC(=O)C2(C)CCN2C(=O)Cc2ccc(Cl)cc2Cl)nc1 (stereo unspecified)	/	/	/	8	/
Oc1ccc(/C=N/Nc2nc(-c3cccnc3)nc3ccccc23)c(O)c1	16	5	/	55*	/
Nc1nc(Sc2ccc([N+](=O)[O-])c3nonc23)c2[nH]cnc2n1	/	/	/	75*	/
Cc1ccc(C(=O)N(CC#N)CC#N)cc1C	0	-1	1	-4	-4
Cc1cc(=O)n(Nc2ccccc2)c(O)c1C#N	/	/	/	-2	/
CCOc1ccc(C2C([N+](=O)[O-])=C(C)N(C)C(=O)N2C)cc1OC (stereo unspecified)	6	-3	1	-6	1
CCC(=O)c1ccc(OCC(O)CN2CCN(c3ccccn3)CC2)cc1 (stereo unspecified)	/	-1	/	3	/
O=C(Nc1ccc(-c2ccc3nncn3n2)cc1)C1CCCC1	3	-3	0.5	28	52*
CCS(=O)(=O)Nc1ccc2[nH]c(=O)[nH]c2c1	-5	-3	1	14	-2
Cc1ccsc1/C=N/NC(=O)c1nnn(-c2nonc2N)c1CSc1ccccc1	/	-3	/	12	/
CCOc1ccccc1C(=O)N(Cc1ccc(C)o1)C1CCS(=O)(=O)C1 (stereo unspecified)	/	2	/	-6	/
CC(=O)OC[C@]1(OC(C)=O)C[C@@]23CC[C@H]4[C@@](C)(CCC[C@@]4(C)C(=O)O)[C@@H]2CC[C@@H]1C3	-8	-3	1	5	-3
O=C(Cc1ccsc1-c1ccccc1)NO	7	1	1	63*	-4
Clc1ccc2oc(-c3ccccn3)nc2c1	46	1	0.3	28	69*
N#CCCN(C(=O)CSc1ncccn1)c1ccc2c(c1)OCCO2	/	/	/	7	/
O=C(NCc1cccnc1)c1cc(C(=O)NCc2cccnc2)cc([N+](=O)[O-])c1	/	/	/	-9	/
COC(=O)C1(C(=O)OC)C[C@H](/C=C/c2ccccc2)N(Cc2ccccc2OC)[C@@H]1c1ccc(F)cc1	/	/	/	7	/
COC(=O)Cc1c(C)nc2nc(-c3ccc(C)cc3)[nH]n2c1=O	5	6	0.5	27	50*
COC(=O)c1sc(NC(=S)NC(=O)c2ccccc2F)nc1C	21	-1	0.5	48	49
O=c1c(-c2ccccc2)c1-c1ccccc1	6	20*	1	/	3
SMILES	PPC-1+TRAIL kill	HSP90 inh	FLuc stim CS	C8 TRAIL sens	FLuc inhib CS
Cc1ccc(-n2nc(C)c3c(C)c(CCC(=O)NCC4CCCO4)c(=O)n(C)c32)cc1 (stereo unspecified)	/	1	/	8	/
O=C(/C=C/Nc1ccc(F)c(F)c1)c1cccs1	22	1	0.2	38	80*
O=C1c2ccc(Cl)cc2S(=O)(=O)c2cccc(C(=O)N3CCC(Cc4ccccc4)CC3)c21	/	/	/	93*	/
O=C(CCCn1cnc([N+](=O)[O-])n1)Nc1cccc(Cl)c1Cl	0	-6	1	14	-3
COc1ccc(C=O)cc1COc1ccc([N+](=O)[O-])c(C)c1	3	5	1.1	7	-7
N/C(=N\N=C\c1ccc(O)c(O)c1)c1nonc1N	1	3	/	-2	/
O=C(CCl)N(C/C=C/c1ccccc1)c1ccc2c(c1)OCCO2	14	3	0.9	92*	10
C(=N\Nc1ccccn1)/c1ccc2c(c1)OCCO2	28	4	0.2	46	78*
NS(=O)(=O)c1ccc(CCNC(=O)CSc2nc3ccccc3c(=O)n2CCC(=O)N2CCCCC2)cc1	-9	-3	0.5	-6	53*
CCNC(=O)CC1C(=O)N(C)C(=S)N1NC(=O)c1ccc(Cl)cc1 (stereo unspecified)	6	-3	1	-4	-2
CCOc1ccc(NC(=O)COc2ccccc2)c([N+](=O)[O-])c1	22	-2	0.4	31	59*
O=C(COC(=O)CC1SC(N2CCCC2)=NC1=O)Nc1ccc(Br)cc1 (stereo unspecified)	/	/	/	1	/
Cc1cc(C(=O)COC(=O)c2ccc(Cl)c(S(N)(=O)=O)c2)c(C)n1CC1CCCO1 (stereo unspecified)	/	/	/	42	/
